Measurements taken from ChEMBL document CHEMBL1123198, “Stereoselective syntheses of the trans-decahydroquinoline-5-carboxylic acid epimers. Diastereomeric zwitterionic probes of gamma-aminobutyric acid related biological properties in vitro and in vivo” (1986).

Columns and labels:
[1] = target: T1, GABA-A receptor; anion channel (Rattus norvegicus) (UniProt O09028+P15431+P18506+P18508+P19969+P20236+P23574+P23576+P28471+P28473+P30191+P62813+P63079+P63138+Q91ZM7+Q9ES14); details: Brain, Brain membranes
Mus musculus [2] = assay: Convulsant effect on ICV administration in mice at 100 ug; format: functional
In short: (§1)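 Mice under halothane anaesthesia got a 4 µL injection into the left ventricle at 25, 50 or 100 µg, with saline controls. Mice sat in a 1-L beaker and were watched for seizures from 2 min after injection, and for behaviour over 40 min. A seizure counted when tonic-clonic convulsions occurred and the mouse fell on its flank. Read-out: mice convulsing/mice tested, and seizure duration in min (mean ± SEM).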

Mus musculus [3] = assay: Convulsant effect on ICV administration in mice at 50 ug; format: functional
In short: as §1

Mus musculus [4] = assay: Convulsant effect on ICV administration in mice at 100microg, 5/5 mice affected; format: functional
In short: as §1

Mus musculus [5] = assay: Convulsant effect on ICV administration in mice at 25microg, 0/5 mice affected; format: functional
In short: as §1

Mus musculus [6] = assay: Convulsant effect on ICV administration in mice at 50microg, 5/5 mice affected; format: functional
In short: as §1

Mus musculus [7] = species on record: Mus musculus; assay: Reversal of convulsant effect by Diazepam pretreatment at 100 ug ICV dose, 5/5 mice affected; format: functional
Mus musculus [8] = assay: Reversal of convulsant effect by Diazepam pretreatment (10 mg/kg) at 100 ug ICV dose, 0/5 mice affected; format: functional
Mus musculus [9] = assay: Reversal of convulsant effect by Diazepam pretreatment (2 mg/kg) at 100 ug ICV dose, 5/5 mice affected; format: functional
Mus musculus [10] = assay: Reversal of convulsant effect by Diazepam pretreatment (5 mg/kg) at 100 ug ICV dose, 4/4 mice affected; format: functional
[11] = target: GABA B receptor (Rattus norvegicus) (UniProt Q9Z0U4+O88871); assay: Displacement of [3H]-GABA from Gamma-aminobutyric acid type B receptor in rat brain membranes; format: cell membranes; parameters: concentration or dose not given beside the values
In short: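 GABA-B binding: rat brain membranes were incubated with [3H]GABA plus 40 µM isoguvacine to block GABA-A sites. Nonspecific binding was defined with 100 µM baclofen. Values are means of three experiments, each in duplicate; standard errors were below 20%.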

[12] = target: T1, GABA-A receptor; anion channel (Rattus norvegicus); assay: Displacement of [35S]TBPS from GABA-A receptor of rat brain membranes; format: cell membranes; parameters: concentration or dose not given beside the values; details: Membrane
In short: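 [35S]TBPS binding assay with nonspecific binding defined by 10 µM unlabelled TBPS. Values are means of two experiments, each in duplicate.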

[13] = target: T1, GABA-A receptor; anion channel (Rattus norvegicus); assay: Displacement of [3H]-GABA from Gamma-aminobutyric acid A receptor in rat brain membranes; format: cell membranes; parameters: concentration or dose not given beside the values
In short: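 GABA-A binding used [3H]GABA as ligand, with nonspecific binding taken in 1 mM unlabelled GABA. Values are means of three experiments, each in duplicate; standard error of the means was below 10%.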

[14] = target: T1, GABA-A receptor; anion channel (Rattus norvegicus); assay: Displacement of GABA activated [3H]diazepam binding in rat brain membranes; format: cell membranes
In short: (§2)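 [3H]Diazepam binding, alone and GABA-activated, was measured in brain membranes. Nonspecific binding was taken with 1 µM unlabelled diazepam. Values are means of two experiments, each in duplicate.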

[15] = target: T1, GABA-A receptor; anion channel (Rattus norvegicus); assay: Displacement of [3H]diazepam binding in rat brain membranes; format: cell membranes; parameters: unit not given here
In short: as §2

[16] = target: GABA transporter (Rattus norvegicus) (UniProt P31647+P23978+P31646+P48056); assay: Inhibition of [3H]GABA uptake from rat brain membranes; format: functional, cell membranes; details: Membrane, concentration not given here
Chain of GABA transporter (Rattus norvegicus) (P31646 whole entry, looked up): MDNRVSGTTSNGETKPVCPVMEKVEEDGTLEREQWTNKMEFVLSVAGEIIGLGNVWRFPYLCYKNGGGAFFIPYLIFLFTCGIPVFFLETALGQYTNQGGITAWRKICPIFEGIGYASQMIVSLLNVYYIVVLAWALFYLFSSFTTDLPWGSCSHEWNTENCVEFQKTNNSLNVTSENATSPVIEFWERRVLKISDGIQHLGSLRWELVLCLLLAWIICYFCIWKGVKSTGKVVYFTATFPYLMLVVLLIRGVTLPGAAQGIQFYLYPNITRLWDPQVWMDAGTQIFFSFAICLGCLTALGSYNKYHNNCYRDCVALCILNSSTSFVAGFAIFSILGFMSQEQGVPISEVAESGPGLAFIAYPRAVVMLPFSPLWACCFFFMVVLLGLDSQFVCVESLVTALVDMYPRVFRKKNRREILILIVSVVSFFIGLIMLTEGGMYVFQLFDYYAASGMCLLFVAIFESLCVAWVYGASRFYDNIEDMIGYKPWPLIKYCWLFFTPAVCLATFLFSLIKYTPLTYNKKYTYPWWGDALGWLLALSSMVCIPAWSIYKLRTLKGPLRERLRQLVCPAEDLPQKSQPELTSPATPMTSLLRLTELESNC
Chain of GABA transporter (Rattus norvegicus) (P31647 whole entry, looked up): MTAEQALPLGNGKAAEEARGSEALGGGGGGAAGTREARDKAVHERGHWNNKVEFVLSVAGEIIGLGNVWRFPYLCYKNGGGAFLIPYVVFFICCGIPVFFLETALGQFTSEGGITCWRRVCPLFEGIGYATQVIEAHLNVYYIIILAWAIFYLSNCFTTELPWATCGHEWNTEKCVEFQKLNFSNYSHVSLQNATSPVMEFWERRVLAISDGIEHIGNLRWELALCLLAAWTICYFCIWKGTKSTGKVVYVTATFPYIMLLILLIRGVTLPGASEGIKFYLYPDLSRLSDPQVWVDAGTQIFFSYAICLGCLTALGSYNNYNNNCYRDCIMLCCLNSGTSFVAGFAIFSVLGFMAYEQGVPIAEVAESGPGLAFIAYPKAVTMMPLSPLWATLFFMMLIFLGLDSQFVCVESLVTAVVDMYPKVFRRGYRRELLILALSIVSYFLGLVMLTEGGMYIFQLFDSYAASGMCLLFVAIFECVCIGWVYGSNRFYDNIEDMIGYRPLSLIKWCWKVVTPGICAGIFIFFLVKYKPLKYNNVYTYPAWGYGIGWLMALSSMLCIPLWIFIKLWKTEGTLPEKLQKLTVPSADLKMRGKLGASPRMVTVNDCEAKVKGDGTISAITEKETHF
Chain of GABA transporter (Rattus norvegicus) (P48056 whole entry, looked up): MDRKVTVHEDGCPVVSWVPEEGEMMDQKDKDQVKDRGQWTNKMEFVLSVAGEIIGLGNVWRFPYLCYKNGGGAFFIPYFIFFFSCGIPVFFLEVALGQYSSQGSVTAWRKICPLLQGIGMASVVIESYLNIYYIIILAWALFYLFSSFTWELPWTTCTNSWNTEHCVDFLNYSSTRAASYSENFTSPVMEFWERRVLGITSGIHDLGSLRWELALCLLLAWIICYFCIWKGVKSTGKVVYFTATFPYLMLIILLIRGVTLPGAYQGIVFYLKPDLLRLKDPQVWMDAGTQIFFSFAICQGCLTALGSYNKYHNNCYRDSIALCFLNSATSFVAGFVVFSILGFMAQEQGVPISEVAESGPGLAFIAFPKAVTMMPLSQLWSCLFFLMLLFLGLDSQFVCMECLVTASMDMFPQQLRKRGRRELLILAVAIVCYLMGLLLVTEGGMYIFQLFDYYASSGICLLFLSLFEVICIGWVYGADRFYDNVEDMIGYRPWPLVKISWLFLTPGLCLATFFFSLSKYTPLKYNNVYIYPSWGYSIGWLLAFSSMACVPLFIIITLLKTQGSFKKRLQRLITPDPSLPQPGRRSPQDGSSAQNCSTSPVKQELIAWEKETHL
In short: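 High-affinity [3H]GABA uptake was measured into rat brain synaptosomes. Values are means of two experiments.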

Rattus norvegicus = species on record: Rattus norvegicus; assay: Cyclic AMP accumulation in Rat brain cerebral cortical slices by the compound, activity expressed as % conversion; format: functional
In short: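 Rat cerebral cortical slices were used for cAMP accumulation. cAMP was isolated by double-column chromatography. Values are means of two experiments, each run in duplicate.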

[17] = target: T1, GABA-A receptor; anion channel (Rattus norvegicus); details: Brain, Brain membranes; remark: listed apart in the source
[18] = target: T1, GABA-A receptor; anion channel (Rattus norvegicus); assay: Displacement of GABA activated [3H]diazepam binding in rat brain membranes at 100 uM; format: cell membranes
In short: as §2

[19] = target: T1, GABA-A receptor; anion channel (Rattus norvegicus); assay: Displacement of [3H]diazepam binding to rat brain membranes at 100 uM concentration; format: cell membranes; details: Membrane
In short: as §2

Mus musculus [20] = assay: Convulsant effect on ICV administration in mice at 50microg, 1/6 mice affected; format: functional
In short: as §1

Mus musculus [21] = assay: Reversal of convulsant effect by Diazepam pretreatment (10 mg/kg) at 100 ug ICV dose, 0/6 mice affected; format: functional
Mus musculus [22] = assay: Reversal of convulsant effect by Diazepam pretreatment (2 mg/kg) at 100 ug ICV dose, 4/4 mice affected; format: functional
Mus musculus [23] = assay: Reversal of convulsant effect by Diazepam pretreatment (5 mg/kg) at 100 ug ICV dose, 5/5 mice affected; format: functional

## CC(C)NCC(O)c1ccc(O)c(O)c1.O=C(O)[C@@H]1CCCC2NCCCC21 (stereo not given)
[1]
  Binding affinity (spec bound mg-1): 0.91

## O=C(O)[C@@H]1CCCC2NCCCC21 (stereo in doubt; 3) [listing 1 of 2 here]
Mus musculus [2]
  Duration of seizure: 26.5 min
Mus musculus [3]
  Duration of seizure: 9.5 min
Mus musculus [4]
  Tonic-clonic seizure: 5
Mus musculus [5]
  Tonic-clonic seizure: 0
Mus musculus [6]
  Tonic-clonic seizure: 5
Mus musculus [7]
  Tonic-clonic seizure: 5
Mus musculus [8]
  Tonic-clonic seizure: 0
Mus musculus [9]
  Tonic-clonic seizure: 5
Mus musculus [10]
  Tonic-clonic seizure: 4

## O=C(O)[C@@H]1CCCC2NCCCC21 (stereo in doubt; form 2)
[11]
  Displacement: < 10%
[12]
  Displacement: < 5%
[13]
  Displacement: < 10%
[14]
  Binding affinity (spec bound mg-1): 59.4
[15]
  Binding affinity (spec bound mg-1): 32
[16]
  inhibition: 15%

## O=C(O)[C@@H]1CCCC2NCCCC21 (stereo in doubt; 3) [listing 2 of 2 here]
[11]
  Displacement: < 10%
[12]
  Displacement: < 5%
[13]
  Displacement: < 10%
[14]
  Binding affinity (spec bound mg-1): 59.1
[15]
  Binding affinity (spec bound mg-1): 28.8
[16]
  inhibition: < 5%

## CC(C)NCC(O)c1ccc(O)c(O)c1.O=C(O)[C@@H]1CCCC2NCCCC21 (stereo in doubt; form 5)
Rattus norvegicus
  Conversion: 0.8%

## C=C(C)[C@@H]1[C@H]2OC(=O)[C@@H]1[C@]1(O)C[C@H]3O[C@]34C(=O)O[C@H]2[C@]14C
[12]
  Displacement: 90%

## CC(C)NCC(O)c1ccc(O)c(O)c1.NCC(CC(=O)O)c1ccc(Cl)cc1.O=C(O)[C@@H]1CCCC2NCCCC21 (stereo in doubt; form 3)
Rattus norvegicus
  Conversion: 2.81%

## CC(C)NCC(O)c1ccc(O)c(O)c1.O=C(O)C1CCCC2NCCCC21 (stereo not given)
Rattus norvegicus
  Conversion: 0.84%

## CC(C)NCC(O)c1ccc(O)c(O)c1 (stereo not given) [ISOPROTERENOL]
Rattus norvegicus
  Conversion: 0.84%

## NCCCC(=O)O
[11]
  Displacement: 100%
[13]
  Displacement: 100%
[17]
  Binding affinity (spec bound mg-1): 55.4

## CC(C)NCC(O)c1ccc(O)c(O)c1.NCC(CC(=O)O)c1ccc(Cl)cc1 (stereo not given)
Rattus norvegicus
  Conversion: 2.56%

## O=C(O)[C@@H]1CCCC2NCCCC21 (stereo in doubt; form 1)
[11]
  Displacement: < 10%
[12]
  Displacement: < 5%
[13]
  Displacement: < 10%
[18]
  Binding affinity (spec bound mg-1): 55.3
[19]
  Binding affinity (spec bound mg-1): 31.9
[16]
  inhibition: < 5%

## NCC(CC(=O)O)c1ccc(Cl)cc1 (stereo not given) [BACLOFEN]
[11]
  Displacement: 100%
[13]
  Displacement: 15%
Rattus norvegicus
  Conversion: 0.2%

## CN1C(=O)CN=C(c2ccccc2)c2cc(Cl)ccc21
[15]
  Binding affinity (spec bound mg-1): 29.3

## CC(C)NCC(O)c1ccc(O)c(O)c1.NCC(CC(=O)O)c1ccc(Cl)cc1.O=C(O)C1CCCC2NCCCC21 (stereo not given)
Rattus norvegicus
  Conversion: 2.65%

## O=C(O)C1CCCC2NCCCC21 (trans isomer)
[11]
  Displacement: 38%
[12]
  Displacement: < 5%
[13]
  Displacement: 43%
[14]
  Binding affinity (spec bound mg-1): 65.5
[15]
  Binding affinity (spec bound mg-1): 35
Mus musculus [2]
  Duration of seizure: 11.7 min
Mus musculus [3]
  Duration of seizure: 0.8 min
Mus musculus [4]
  Tonic-clonic seizure: 5
Mus musculus [5]
  Tonic-clonic seizure: 0
Mus musculus [20]
  Tonic-clonic seizure: 1
Mus musculus [7]
  Tonic-clonic seizure: 5
Mus musculus [21]
  Tonic-clonic seizure: 0
Mus musculus [22]
  Tonic-clonic seizure: 4
Mus musculus [23]
  Tonic-clonic seizure: 5
[16]
  inhibition: < 5%

## CC(C)NCC(O)c1ccc(O)c(O)c1.NCC(CC(=O)O)c1ccc(Cl)cc1.O=C(O)[C@@H]1CCCC2NCCCC21 (stereo in doubt; form 1)
Rattus norvegicus
  Conversion: 2.59%

## CC(C)NCC(O)c1ccc(O)c(O)c1.O=C(O)[C@@H]1CCCC2NCCCC21 (stereo in doubt; form 2)
Rattus norvegicus
  Conversion: 0.86%

## CC(C)NCC(O)c1ccc(O)c(O)c1.NCC(CC(=O)O)c1ccc(Cl)cc1.O=C(O)[C@@H]1CCCC2NCCCC21 (stereo in doubt; form 4)
Rattus norvegicus
  Conversion: 2.63%
